Laboratory results published in ChEMBL document CHEMBL1156597, “Structure-activity relationship of kahalalide F synthetic analogues” (J Med Chem, 2008).

Experiments:
[1] = Cytotoxicity against human HeLa-APL cells after 48 hrs by SRB assay; type: functional
Outline: (§1)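 Cells grown in RPMI 1640 with 10% FBS and penicillin/streptomycin at 37 °C and 5% CO₂, trypsinized, then seeded at 5 × 10³/well. After 18 h drug-free attachment, samples in DMSO/EtOH/PBS (0.5:0.5:99) were added for 48 h continuous exposure. Cells were fixed with cold TCA (1 h, 4 °C) and stained with SRB (10 min). Tris-solubilized stain read at 490 nm. Triplicate wells, mean ± SD; GI₅₀ derived.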

[2] = test system: HeLa; assay: Cytotoxicity against human HeLa cells after 48 hrs by SRB assay; type: functional; settings: for CC50: read-out: LC50 (the source's name); outline: as §1
[3] = test system: PANC-1; assay: Cytotoxicity against human PANC1 cells after 48 hrs by SRB assay; type: functional; settings: PANC-1, 48 h; for CC50: read-out: LC50 (the source's name); outline: as §1
[4] = test system: SK-MEL-28; assay: Cytotoxicity against human SK-MEL-28 cells after 48 hrs by SRB assay; type: functional, cell-based; settings: Homo sapiens, SK-MEL-28, 48 h; for CC50: read-out: LC50 (the source's name); outline: as §1
[5] = test system: DU-145; assay: Cytotoxicity against human DU145 cells after 48 hrs by SRB assay; type: functional, cell-based; settings: Homo sapiens, DU-145, 48 h; for CC50: read-out: LC50 (the source's name); outline: as §1
[6] = test system: A549; assay: Cytotoxicity against human A549 cells after 48 hrs by SRB assay; type: functional, cell-based; settings: Homo sapiens, A549, 48 h; outline: as §1
[7] = Cytotoxicity against human IGROV-ET cells after 48 hrs by SRB assay; type: functional; settings: for CC50: read-out: LC50 (the source's name); outline: as §1
[8] = test system: LNCaP; assay: Cytotoxicity against human LNcaP cells after 48 hrs by SRB assay; type: functional; settings: for CC50: read-out: LC50 (the source's name); outline: as §1
[9] = test system: HT-29; assay: Cytotoxicity against human HT29 cells after 48 hrs by SRB assay; type: functional, cell-based; settings: Homo sapiens, HT-29, 48 h; for CC50: read-out: LC50 (the source's name); outline: as §1
[10] = test system: K562; assay: Cytotoxicity against human K562 cells after 48 hrs by SRB assay; type: functional; settings: K562, 48 h; for CC50: read-out: LC50 (the source's name); outline: as §1
[11] = test system: SK-BR-3; assay: Cytotoxicity against human SKBR3 cells after 48 hrs by SRB assay; type: functional; settings: SK-BR-3, 48 h; for GI50: read-out: GI50; for CC50: read-out: LC50 (the source's name); outline: as §1
[12] = test system: LoVo; assay: Cytotoxicity against human LoVo cells after 48 hrs by SRB assay; type: functional; settings: for CC50: read-out: LC50 (the source's name)
[13] = Cytotoxicity against human IGROV cells after 48 hrs by SRB assay; type: functional; settings: for CC50: read-out: LC50 (the source's name); outline: as §1

| Structure (SMILES) | GI50 [1] | LC50 (concentration giving 50% net cell kill) [1] | CC50 [2] | CC50 [3] | CC50 [4] | CC50 [5] | LC50 [6] | CC50 [7] | GI50 [8] | TGI [8] | CC50 [8] | CC50 [9] | CC50 [10] | TGI [11] | GI50 [11] | CC50 [11] | GI50 [12] | TGI [12] | CC50 [12] | CC50 [13] | further results |
| --- | --- | --- | --- | --- | --- | --- | --- | --- | --- | --- | --- | --- | --- | --- | --- | --- | --- | --- | --- | --- | --- |
| C/C=C1\NC(=O)[C@H](Cc2ccccc2)NC(=O)[C@@H](C(C)C)NC(=O)[C@@H]([C@H](C)CC)NC(=O)[C@H](NC(=O)[C@H](NC(=O)[C@H](CCCN)NC(=O)[C@H]2CCCN2C(=O)[C@H](NC(=O)[C@@H](NC(=O)[C@@H](NC(=O)[C@H](NC(=O)c2ccccc2)C(C)C)[C@@H](C)O)C(C)C)C(C)C)[C@H](C)CC)[C@H](C)OC(=O)[C@H](C(C)C)NC1=O | 1.04 µM | 0.834 µM | 0.732 µM | 2.54 µM | 0.901 µM | 1.04 µM | 1.12 µM | 0.436 µM | 1.19 µM | 1.37 µM | 1.54 µM | 0.508 µM | 2.45 µM | 1.36 µM | 0.874 µM | 1.39 µM | 0.353 µM | 0.423 µM | 0.573 µM | 3.91 µM | TGI [1]: 0.934 µM; GI50 [2]: 1.21 µM; TGI [2]: 0.945 µM; GI50 [3]: 5.38 µM; TGI [3]: 4.94 µM; TGI [4]: 1.01 µM; GI50 ([4]; read-out: GI50): 1.12 µM; TGI [5]: 1.12 µM; GI50 ([5]; read-out: GI50): 1.21 µM; TGI [6]: 1.22 µM; GI50 ([6]; read-out: GI50): 1.32 µM; GI50 [7]: 0.521 µM; GI50 ([7]; read-out: GI50): 0.627 µM; GI50 [10]: 0.431 µM; TGI [10]: 1.51 µM; GI50 [13]: 0.565 µM; GI50 ([13]; read-out: GI50): 0.997 µM |
| C/C=C1\NC(=O)[C@H](Cc2ccccc2)NC(=O)[C@@H](C(C)C)NC(=O)[C@@H]([C@H](C)CC)NC(=O)[C@H](NC(=O)[C@H](NC(=O)[C@H](CCCC[N+](C)(C)C)NC(=O)[C@H]2CCCN2C(=O)[C@H](NC(=O)[C@@H](NC(=O)[C@@H](NC(=O)[C@H](NC(=O)CC[C@@H](C)CC)C(C)C)[C@@H](C)O)C(C)C)C(C)C)[C@H](C)CC)[C@H](C)OC(=O)[C@H](C(C)C)NC1=O | 1.11 µM | 0.859 µM | 0.689 µM | 2.44 µM | 0.863 µM | 0.88 µM | 1.12 µM | 0.446 µM | 1.06 µM | 1.06 µM | 1.06 µM | 0.476 µM | 2.34 µM | 0.363 µM | 0.372 µM | 0.369 µM | 0.361 µM | 0.353 µM | 0.347 µM | 0.391 µM | TGI [1]: 0.979 µM; GI50 [2]: 0.943 µM; TGI [2]: 0.809 µM; GI50 [3]: 4.16 µM; TGI [3]: 4.73 µM; GI50 [4]: 0.979 µM; GI50 ([4]; read-out: GI50): 1.11 µM; GI50 [5]: 0.948 µM; GI50 ([5]; read-out: GI50): 1.02 µM; TGI [6]: 1.24 µM; GI50 ([6]; read-out: GI50): 1.39 µM; GI50 [7]: 0.532 µM; GI50 ([7]; read-out: GI50): 0.639 µM; GI50 [9]: 0.786 µM; TGI [9]: 0.754 µM; GI50 [10]: 1.84 µM; TGI [10]: 3.31 µM; GI50 [13]: 0.47 µM; GI50 ([13]; read-out: GI50): 0.612 µM |
| C/C=C1\NC(=O)[C@H](Cc2ccccc2)NC(=O)[C@@H](C(C)C)NC(=O)[C@@H]([C@H](C)CC)NC(=O)[C@H](NC(=O)[C@H](NC(=O)[C@H](CCCN)NC(=O)[C@H]2CCCN2C(=O)[C@H](NC(=O)[C@H](C)NC(=O)[C@@H](NC(=O)[C@H](NC(=O)CCCC(C)C)C(C)C)[C@@H](C)O)C(C)C)[C@H](C)CC)[C@H](C)OC(=O)[C@H](C(C)C)NC1=O | 3.27 µM | 1.35 µM | 1.06 µM | 2.58 µM | 1.47 µM | 1.68 µM | 1.94 µM | 0.599 µM | 2.8 µM | 3.3 µM | 1.57 µM | 0.665 µM | 2.48 µM | 2.96 µM | 3.25 µM | 2.17 µM | 2.68 µM | 2.83 µM | 2.99 µM | 0.533 µM | TGI [1]: 3.1 µM; GI50 [2]: 3.1 µM; TGI [2]: 2.83 µM; TGI [4]: 3.07 µM; GI50 ([4]; read-out: GI50): 3.45 µM; TGI [5]: 3.87 µM; GI50 ([5]; read-out: GI50): 3.9 µM; TGI [6]: 4.31 µM; GI50 ([6]; read-out: GI50): 3.73 µM; GI50 [7]: 0.863 µM; GI50 ([7]; read-out: GI50): 1.25 µM; GI50 [10]: 4.32 µM; TGI [10]: 4.93 µM; GI50 [13]: 0.934 µM; GI50 ([13]; read-out: GI50): 2 µM |
| C/C=C1\NC(=O)[C@H](Cc2ccccc2)NC(=O)[C@@H](C(C)C)NC(=O)[C@@H]([C@H](C)CC)NC(=O)[C@H](NC(=O)[C@H](NC(=O)[C@H](CCCN)NC(=O)[C@H]2CCCN2C(=O)[C@H](NC(=O)[C@H](Cc2ccccc2)NC(=O)[C@@H](NC(=O)[C@H](NC(=O)CCCC(C)C)C(C)C)[C@@H](C)O)C(C)C)[C@H](C)CC)[C@H](C)OC(=O)[C@H](C(C)C)NC1=O | 0.816 µM | 0.768 µM | 0.607 µM | 2.45 µM | 0.76 µM | 0.785 µM | 0.96 µM | 0.262 µM | 0.857 µM | 0.941 µM | 1.03 µM | 0.0695 µM | 1.38 µM | 0.323 µM | 0.325 µM | 0.26 µM | 0.29 µM | 0.31 µM | 0.333 µM | 0.343 µM | TGI [1]: 0.795 µM; GI50 [2]: 0.432 µM; TGI [2]: 0.542 µM; GI50 [3]: 2.54 µM; TGI [3]: 3.53 µM; GI50 [4]: 0.739 µM; GI50 ([4]; read-out: GI50): 0.73 µM; GI50 [5]: 0.752 µM; GI50 ([5]; read-out: GI50): 0.612 µM; GI50 [6]: 0.875 µM; GI50 ([6]; read-out: GI50): 0.722 µM; GI50 [7]: 0.184 µM; GI50 ([7]; read-out: GI50): 0.194 µM; GI50 [10]: 1.74 µM; TGI [10]: 1.56 µM; GI50 [13]: 0.25 µM; GI50 ([13]; read-out: GI50): 0.337 µM |
| C/C=C1\NC(=O)[C@H](Cc2ccccc2)NC(=O)[C@@H](C(C)C)NC(=O)[C@@H]([C@H](C)CC)NC(=O)[C@H](NC(=O)[C@H](NC(=O)[C@H](CCCN)NC(=O)[C@H]2CCCN2C(=O)[C@H](NC(=O)[C@@H](NC(=O)[C@@H](NC(=O)[C@H](NC(=O)CCCC(C)C)C(C)C)[C@@H](C)O)C(C)C)C(C)C)[C@H](C)CC)CNC(=O)[C@H](C(C)C)NC1=O |  | 1.34 µM | 1.05 µM | 2.56 µM | 1.46 µM | 1.67 µM | 1.93 µM | 0.71 µM |  |  | 1.55 µM | 0.895 µM | 2.46 µM | 8.04 µM | 8.66 µM | 2.81 µM | 11.5 µM | 9.55 µM | 4.84 µM | 0.637 µM |  |
| C/C=C1\NC(=O)[C@H](Cc2ccccc2)NC(=O)[C@@H](C(C)C)NC(=O)[C@@H]([C@H](C)CC)NC(=O)[C@H](NC(=O)[C@H](NC(=O)[C@H](CCCN)NC(=O)[C@H]2CCCN2C(=O)[C@H](NC(=O)[C@H](CCC(N)=O)NC(=O)[C@@H](NC(=O)[C@H](NC(=O)CCCC(C)C)C(C)C)[C@@H](C)O)C(C)C)[C@H](C)CC)[C@H](C)OC(=O)[C@H](C(C)C)NC1=O |  | 1.3 µM | 1.02 µM | 2.48 µM | 1.41 µM | 1.62 µM | 1.87 µM | 0.689 µM | 3.12 µM | 3.17 µM | 1.51 µM | 0.869 µM | 2.39 µM |  |  | 2.72 µM |  |  | 4.69 µM | 0.619 µM |  |
